Measured values published in ChEMBL document CHEMBL3244397, “New dopaminergic and potential anti-parkinson compounds, N,N-disubstituted beta-(3,4-dihydroxyphenyl)ethylamines” (J Med Chem, 1978).

Key:
Mus musculus [1] = assay: Antiparkinsonian activity in caudectomized mouse assessed as onset of curvature at 0.348 umol/g, ip; format: functional
In short: (§1)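 Hydrochlorides in 0.9% saline (0.4-0.6 mL) were given ip in random groups of six, with 5-6-day intervals between retests. A blinded observer recorded onset and duration of asymmetric posture; mean and SE per six mice.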

Mus musculus [2] = assay: Antiparkinsonian activity in caudectomized mouse assessed as duration of curvature at 0.348 umol/g, ip; format: functional; in short: as §1
Mus musculus [3] = assay: Antiparkinsonian activity in caudectomized mouse assessed as duration of curvature at 0.087 umol/g, ip; format: functional; in short: as §1
Rattus norvegicus [4] = assay: Antiparkinsonian activity in Nigra-lesioned rat assessed as number of turns per 98 mins at 0.087 umol/g, ip; format: functional
In short: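 Male Sprague-Dawley rats given 6-hydroxydopamine stereotaxically into the right substantia nigra. Used ≥4 weeks post-lesion if they rotated away from the lesion after reference agonist (1.0 µg/g ip). Compounds given ip as hydrochloride salts in 0.9% saline, […], to the same six rats at 5-day intervals. Turns counted in automatic rotometers. Mean ± SE of total turns and duration.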

Mus musculus [5] = assay: Antiparkinsonian activity in caudectomized mouse assessed as onset of curvature at 0.087 umol/g, ip; format: functional; in short: as §1
Rattus norvegicus [6] = assay: Antiparkinsonian activity in Nigra-lesioned rat assessed as number of turns per 45 mins at 0.087 umol/g, ip; format: functional
In short: (§2)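 Male Sprague-Dawley rats given 6-hydroxydopamine stereotaxically into the right substantia nigra. Used ≥4 weeks later if they turned away from the lesion after la (1.0 µg/g). The same six rats were dosed ip at 5-day intervals as hydrochloride in 0.9% saline; a saline-injected rat served as control. Turns were counted in automatic rotometers; mean and SE of total turns and duration.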

Mus musculus [7] = assay: Antiparkinsonian activity in caudectomized mouse assessed as duration of curvature at 0.435 umol/g, ip; format: functional; in short: as §1
Mus musculus [8] = assay: Antiparkinsonian activity in caudectomized mouse assessed as onset of curvature at 0.174 umol/g, ip; format: functional; in short: as §1
Mus musculus [9] = assay: Antiparkinsonian activity in caudectomized mouse assessed as duration of curvature at 0.174 umol/g, ip; format: functional; in short: as §1
Rattus norvegicus [10] = assay: Antiparkinsonian activity in Nigra-lesioned rat assessed as number of turns per 79 mins at 0.087 umol/g, ip; format: functional; in short: as §2
Mus musculus [11] = assay: Antiparkinsonian activity in caudectomized mouse assessed as duration of curvature at 0.305 umol/g, ip; format: functional; in short: as §1
Mus musculus [12] = assay: Toxicity in caudectomized mouse assessed as mortality at 0.305 umol/g, ip; format: organism-based; conditions: in vivo
In short: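 Caudectomized mice, screened for postural response to la (1.0 µg/g), received hydrochloride ip in 0.9% saline. Deaths during behavioural observation were recorded; in one case eight mice were tested.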

Rattus norvegicus [13] = assay: Antiparkinsonian activity in Nigra-lesioned rat assessed as number of turns at 0.348 umol/g, ip; format: functional; in short: as §2
Rattus norvegicus [14] = assay: Antiparkinsonian activity in Nigra-lesioned rat assessed as number of turns per 48 mins at 0.087 umol/g, ip; format: functional; in short: as §2
Rattus norvegicus [15] = assay: Antiparkinsonian activity in Nigra-lesioned rat assessed as number of turns per 83 mins at 0.003 umol/g, ip; format: functional; in short: as §2
Mus musculus [16] = assay: Antiparkinsonian activity in caudectomized mouse assessed as duration of curvature at 0.003 umol/g, ip; format: functional; in short: as §1
Mus musculus [17] = assay: Antiparkinsonian activity in caudectomized mouse assessed as onset of curvature at 0.003 umol/g, ip; format: functional; in short: as §1

CN(CCc1ccccc1)CCc1ccc(O)c(O)c1.Cl
Time (Mus musculus [1]): 6.7 min | Time (Mus musculus [2]): 21.2 min | Time (Mus musculus [3]): 0 min

CCCN(CCc1ccccc1)CCc1ccc(O)c(O)c1.Cl
Activity (Rattus norvegicus [4]): 1065 | Time (Mus musculus [3]): 15.4 min | Time (Mus musculus [5]): 5 min

CCCCN(CCC)CCc1ccc(O)c(O)c1.Cl
Activity (Rattus norvegicus [6]): 552 | Time (Mus musculus [3]): 6.5 min | Time (Mus musculus [5]): 4.6 min

CCCCN(CCCC)CCc1ccc(O)c(O)c1.Cl
Time (Mus musculus [7]): 0 min | Time (Mus musculus [2]): 0 min

CCCCCNCCc1ccc(O)c(O)c1.Cl
Time (Mus musculus [2]): 0 min

CCCCCN(C)CCc1ccc(O)c(O)c1.Cl
Time (Mus musculus [8]): 3.8 min | Time (Mus musculus [9]): 2.5 min | Time (Mus musculus [1]): 14.6 min | Time (Mus musculus [2]): 20.6 min | Time (Mus musculus [3]): 0 min

CCCCCN(CCC)CCc1ccc(O)c(O)c1.I
Activity (Rattus norvegicus [10]): 628 | Time (Mus musculus [3]): 14 min | Time (Mus musculus [5]): 4.2 min

CCCCCN(CCCCC)CCc1ccc(O)c(O)c1.Cl
Time (Mus musculus [11]): 0 min | Activity (Mus musculus [12]): Toxic

CC(C)CNCCc1ccc(O)c(O)c1.Cl
Time (Mus musculus [2]): 0 min

CC(C)CN(C)CCc1ccc(O)c(O)c1.Cl
Time (Mus musculus [8]): 4 min | Time (Mus musculus [9]): 2.8 min | Time (Mus musculus [1]): 3.6 min | Time (Mus musculus [2]): 31.8 min | Time (Mus musculus [3]): 0 min

CCCN(CCc1ccc(O)c(O)c1)CC(C)C.Cl
Time (Mus musculus [3]): 10 min | Time (Mus musculus [5]): 3.9 min

Cl.Oc1ccc(CCNCCc2ccccc2)cc1O
Time (Mus musculus [2]): 0 min

CCCCN(CCC)CCc1ccc2c(c1)OCO2.Cl
Time (Mus musculus [2]): 0 min | Activity (Rattus norvegicus [13]): 0

CCCCN(CCC)CCc1ccc(O)c(O)c1.I
Activity (Rattus norvegicus [14]): 457 | Time (Mus musculus [3]): 6.7 min | Time (Mus musculus [5]): 3.5 min

CN1CCc2cccc3c2[C@H]1Cc1ccc(O)c(O)c1-3 [APOMORPHINE]
Activity (Rattus norvegicus [15]): 828 | Time (Mus musculus [16]): 14.2 min | Time (Mus musculus [17]): 5 min
